Source: ChEMBL document CHEMBL1143838, “Candida albicans and Candida dubliniensis respond differently to echinocandin antifungal agents in vitro” (2007)
*1 amine or outer side, *2 acyl side, *3 side chain or, on linkers, in order; H or OH if unused. Where a SMILES comes first, the peptide text is derived from it. Bridges are numbered along the chain shown (N, C = ends). [ ]: non-standard residue; d: D form. The star is where a group is joined. pTerphenylCO(4''-OnC5H11) = CCCCCOc1ccc(-c2ccc(-c3ccc(C(=O)*)cc3)cc2)cc1; Orn(4R-OH,5R-OH) = O=C([C@H](C[C@@H](O)[C@@H](O)N[*:3])N[*:1])[*:2]; hTyr(3S-OH,4S-OH) = N[C@H](C(=O)O)[C@H](O)[C@@H](O)c1ccc(O)cc1; Pro(3S-OH,4S-Me) = C[C@H]1CN[C@H](C(=O)O)[C@H]1O; Hyp = O=C(O)[C@@H]1C[C@@H](O)CN1

Columns and labels:
Format in all cases: functional
[1] = tested on: Candida dubliniensis; assay: Antifungal activity against Candida dubliniensis B71507 after 24 hrs by CLSI M27-A test
How it was run: (§1)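 Broth microdilution with echinocandins as aqueous doubling dilutions. Yeasts were grown overnight at 30°C in NGY and seeded at 10^3 yeasts/ml initial concentration in MOPS-buffered RPMI 1640, then incubated at 35°C for 24 h. The MIC was read visually as the lowest concentration giving a marked decrease in visible growth; paradoxical or trailing growth was noted.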

[2] = tested on: Candida albicans; assay: Antifungal activity against Candida albicans SCS68858 after 24 hrs by EUCAST test
How it was run: (§2)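 EUCAST broth microdilution with aqueous doubling dilutions of drug. Inoculum grown overnight at 30°C in NGY, then added to MOPS-buffered RPMI 1640 with 2% glucose at an initial 10^5 yeasts/ml. Incubated 35°C for 24 h. MICs taken from triplicate spectrophotometric dose-response data as 50% and 80% growth-reduction endpoints.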

[3] = tested on: Candida albicans; assay: Antifungal activity against Candida albicans CAI4RI after 24 hrs by EUCAST test; how it was run: as §2
[4] = tested on: Candida dubliniensis; assay: Antifungal activity against Candida dubliniensis J930936 after 24 hrs by EUCAST test
How it was run: (§3)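 Yeasts were grown overnight at 30°C in NGY, then inoculated at 10^5 yeasts/ml initial concentration into MOPS-buffered RPMI 1640 with 2% glucose containing aqueous doubling dilutions of drug. Plates were held at 35°C for 24 h. MICs came from triplicate spectrophotometric dose-response data at 50% and 80% growth-reduction endpoints. Trailing meant a >100-fold gap between these endpoints; paradoxical meant regrowth ≥5% above the curve minimum.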

[5] = tested on: Candida albicans; assay: Antifungal activity against Candida albicans JIMS101103 after 24 hrs by EUCAST test; how it was run: as §2
[6] = tested on: Candida albicans; assay: Antifungal activity against Candida albicans T28 after 24 hrs by EUCAST test; how it was run: as §2
[7] = tested on: Pichia kudriavzevii; assay: Antifungal activity against Candida krusei ATCC 6258 after 24 hrs by CLSI M27-A test; conditions: ATCC 6258, 24 h
How it was run: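 Broth microdilution per CLSI M27-A. Drugs were prepared as aqueous doubling dilutions. Inoculum was grown overnight at 30°C in neopeptone-yeast extract-glucose medium, then added to MOPS-buffered RPMI 1640 at an initial 10^3 yeasts/ml. Plates were incubated at 35°C for 24 h. MIC was read visually as the lowest concentration giving a marked decrease in visible growth.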

[8] = tested on: Candida albicans; assay: Antifungal activity against Candida albicans NR2 after 24 hrs by CLSI M27-A test
How it was run: (§4)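 CLSI M27-A broth microdilution with aqueous doubling dilutions of drug. Inoculum grown overnight at 30°C in NGY medium, then added to MOPS-buffered RPMI 1640 at an initial 10^3 yeasts/ml. Incubated 35°C for 24 h. MIC read visually as the lowest concentration giving a marked decrease in visible growth; paradoxical or trailing growth noted.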

[9] = tested on: Candida dubliniensis; assay: Antifungal activity against Candida dubliniensis 81/060 after 24 hrs by EUCAST test; how it was run: as §2
[10] = tested on: Candida dubliniensis; assay: Antifungal activity against Candida dubliniensis IK after 24 hrs by EUCAST test; how it was run: as §3
[11] = tested on: Candida dubliniensis; assay: Antifungal activity against Candida dubliniensis FS after 24 hrs by EUCAST test; how it was run: as §3
[12] = tested on: Candida albicans; assay: Antifungal activity against Candida albicans SC5314 after 24 hrs by EUCAST test; conditions: SC5314, 24 h; how it was run: as §2
[13] = tested on: Candida albicans; assay: Antifungal activity against Candida albicans JIMS132203 after 24 hrs by CLSI M27-A test; how it was run: as §4
[14] = tested on: Candida dubliniensis; assay: Antifungal activity against Candida dubliniensis AMCC after 24 hrs by CLSI M27-A test; how it was run: as §4
[15] = tested on: Candida dubliniensis; assay: Antifungal activity against Candida dubliniensis J931021 after 24 hrs by EUCAST test; how it was run: as §3
[16] = tested on: Candida dubliniensis; assay: Antifungal activity against Candida dubliniensis SCS65875C after 24 hrs by CLSI M27-A test; how it was run: as §1
[17] = tested on: Candida dubliniensis; assay: Antifungal activity against Candida dubliniensis SCSBB417709 after 24 hrs by EUCAST test; how it was run: as §3
[18] = tested on: Candida dubliniensis; assay: Antifungal activity against Candida dubliniensis J930936 after 24 hrs by CLSI M27-A test; how it was run: as §1
[19] = tested on: Candida albicans; assay: Antifungal activity against Candida albicans T26 after 24 hrs by CLSI M27-A test; how it was run: as §4
[20] = tested on: Candida dubliniensis; assay: Antifungal activity against Candida dubliniensis Leic875 after 24 hrs by CLSI M27-A test; how it was run: as §1
[21] = tested on: Candida albicans; assay: Antifungal activity against Candida albicans T32 after 24 hrs by EUCAST test; how it was run: as §2
[22] = tested on: Candida dubliniensis; assay: Antifungal activity against Candida dubliniensis 910Aa after 24 hrs by CLSI M27-A test; how it was run: as §4
[23] = tested on: Candida albicans; assay: Antifungal activity against Candida albicans SCS67023C after 24 hrs by CLSI M27-A test; how it was run: as §4
[24] = tested on: Candida albicans; assay: Antifungal activity against Candida albicans B06-341 after 24 hrs by CLSI M27-A test; how it was run: as §4
[25] = tested on: Candida albicans; assay: Antifungal activity against Candida albicans SCS140136P after 24 hrs by CLSI M27-A test; how it was run: as §4
[26] = tested on: Candida albicans; assay: Antifungal activity against Candida albicans T32 after 24 hrs by CLSI M27-A test; how it was run: as §4
[27] = tested on: Candida albicans; assay: Antifungal activity against Candida albicans Y109 after 24 hrs by EUCAST test; how it was run: as §2
[28] = tested on: Candida albicans; assay: Antifungal activity against Candida albicans AM2003/0083 after 24 hrs by EUCAST test; how it was run: as §2
[29] = tested on: Candida dubliniensis; assay: Antifungal activity against Candida dubliniensis Leic875 after 24 hrs by EUCAST test; how it was run: as §3
[30] = tested on: Candida albicans; assay: Antifungal activity against Candida albicans NCPF6525 after 24 hrs by CLSI M27-A test; how it was run: as §4
[31] = tested on: Candida albicans; assay: Antifungal activity against Candida albicans NR4 after 24 hrs by EUCAST test; how it was run: as §2
[32] = tested on: Candida albicans; assay: Antifungal activity against Candida albicans JIMS146204 after 24 hrs by CLSI M27-A test; how it was run: as §4
[33] = tested on: Candida albicans; assay: Antifungal activity against Candida albicans NCPF6525 after 24 hrs by EUCAST test; how it was run: as §2
[34] = tested on: Candida albicans; assay: Antifungal activity against Candida albicans SCS67023C after 24 hrs by EUCAST test; how it was run: as §2
[35] = tested on: Candida albicans; assay: Antifungal activity against Candida albicans T28 after 24 hrs by CLSI M27-A test; how it was run: as §4
[36] = tested on: Candida dubliniensis; assay: Antifungal activity against Candida dubliniensis J931021 after 24 hrs by CLSI M27-A test; how it was run: as §1
[37] = tested on: Candida dubliniensis; assay: Antifungal activity against Candida dubliniensis B71507 after 24 hrs by EUCAST test; how it was run: as §3
[38] = tested on: Candida dubliniensis; assay: Antifungal activity against Candida dubliniensis 75/043 after 24 hrs by EUCAST test; how it was run: as §2
[39] = tested on: Candida dubliniensis; assay: Antifungal activity against Candida dubliniensis SCS17154969-1 after 24 hrs by EUCAST test; how it was run: as §3
[40] = tested on: Candida albicans; assay: Antifungal activity against Candida albicans SC5314 after 24 hrs by CLSI M27-A test; conditions: SC5314, 24 h; how it was run: as §4
[41] = tested on: Candida albicans; assay: Antifungal activity against Candida albicans JIMS146204 after 24 hrs by EUCAST test; how it was run: as §2
[42] = tested on: Candida albicans; assay: Antifungal activity against Candida albicans CAI4RI after 24 hrs by CLSI M27-A test; how it was run: as §4
[43] = tested on: Candida dubliniensis; assay: Antifungal activity against Candida dubliniensis AMCC after 24 hrs by EUCAST test; how it was run: as §2
[44] = tested on: Candida dubliniensis; assay: Antifungal activity against Candida dubliniensis SCS17154969-2 after 24 hrs by CLSI M27-A test; how it was run: as §1
[45] = tested on: Candida dubliniensis; assay: Antifungal activity against Candida dubliniensis FS after 24 hrs by CLSI M27-A test; how it was run: as §1

Measured: MIC50

CCCCCOc1ccc(-c2ccc(-c3ccc(C(=O)N[C@H]4C[C@@H](O)[C@@H](O)NC(=O)[C@@H]5[C@@H](O)[C@@H](C)CN5C(=O)[C@H]([C@@H](C)O)NC(=O)[C@H]([C@H](O)[C@@H](O)c5ccc(O)cc5)NC(=O)[C@@H]5C[C@@H](O)CN5C(=O)[C@H]([C@@H](C)O)NC4=O)cc3)cc2)cc1 [ANIDULAFUNGIN] ({pTerphenylCO(4''-OnC5H11)}-[Orn(4R-OH,5R-OH)]T[Hyp][hTyr(3S-OH,4S-OH)]T[Pro(3S-OH,4S-Me)]; lactam 1-C)
≤ 0.032 µg/mL: [1] | [2] | [4] | [5] | [6] | [9] | [10] | [12] | [13] | [14] | [16] | [17] | [18] | [20] | [21] | [22] | [23] | [25] | [26] | [28] | [29] | [32] | [34] | [35] | [36] | [38] | [39] | [40] | [41] | [43] | [44] | [45]
4 µg/mL: [11]
16 µg/mL: [15]
0.13 µg/mL: [7] | [24] | [27] | [30] | [31]
0.5 µg/mL: [8] | [42]
0.25 µg/mL: [3] | [33] | [37]
1 µg/mL: [19]
